# Screens from PubChem.
# Sampled rows, rich in hits. Any-hit rate of the full collection: about 2.4%.
# MT stabilize HCS = microtubule stabilizers in HeLa cells, primary screen, imaging, high-content imaging; HeLa tubulin immunostaining HCS, 24 h; share of cells brighter than vehicle mean+2SD; % tubulin-high responders, % at 10 µM; 0.83% of 200,000 active; AID 2205, 2009;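 active = plate Z-score above 3 for both tubulin-high and condensed-nucleus cell shares, with cell loss under 80%, at 10 µM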;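 also: anti alpha tubulin signal scored within the nucleus-defined area of each cell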
# EP2 modulator = EP2 receptor modulators, cAMP readout, primary screen, cell-based, HTRF cAMP, PGE2 stimulation. Prostaglandin E2 receptor EP2 subtype (Homo sapiens), P43116. EP2-expressing cells, cAMP HTRF FRET, PGE2 co-stimulation. induction, % at 25 µM. 0.83% of 260,000 active;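 active = compounds whose cAMP rise, as percent of the full-agonist control response, exceeds 60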;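 also: rat C6 glioma line stably carrying human EP2 under a CMV promoter; the protocol text gives 20 µM as final concentration; 100% = response of wells given 1 µM PGE2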
# Target sequence (P43116 whole entry, looked up): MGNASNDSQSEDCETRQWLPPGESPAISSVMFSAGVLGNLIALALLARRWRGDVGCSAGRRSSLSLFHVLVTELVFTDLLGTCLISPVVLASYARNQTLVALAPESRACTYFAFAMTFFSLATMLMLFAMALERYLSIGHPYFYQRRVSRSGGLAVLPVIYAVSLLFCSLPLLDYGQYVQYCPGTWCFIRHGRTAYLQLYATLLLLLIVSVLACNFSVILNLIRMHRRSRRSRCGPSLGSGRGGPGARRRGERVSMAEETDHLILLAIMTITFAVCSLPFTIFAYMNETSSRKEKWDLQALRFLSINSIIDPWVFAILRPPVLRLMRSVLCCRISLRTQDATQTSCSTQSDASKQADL
# b-catenin transl = modulators of beta-catenin nuclear translocation, primary screen, imaging, HeLa cells, immunofluorescence, high-content | AID 1665, 2009 | 0.3% of 190,000 active | nuclear translocation activity, % at 5 µM;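 active = nuclear translocation activity above 50% at 5 µM, with a well cell count of 50 or more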;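 also: per-cell ratio of nuclear to cytoplasmic median beta-catenin stain intensity; plate controls were DMSO negative control for no effect and GSK-3 inhibitor IX positive control for full effect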
#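 Signal – beta-catenin immunofluorescence imaging with DAPI · Test system – human HeLa cell line · Dosing – 5 µM primary single dose, 0.1% DMSO, 0.02–20 µM confirmation series · Measure – % activation, nuclear-to-cytoplasmic median beta-catenin signal ratio per cell · Incubation – 24 h compound exposure at 37°C, 5% CO2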
# EP2 antag = human EP2 receptor antagonists, primary screen, TR-FRET cAMP, C6 glioma cells | 0.52% of 260,000 active | inhibition, % at 25 µM | C6 glioma cells expressing human EP2; cells stimulated with saturating PGE2 | AID 1422, 2008;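 active = percent inhibition above 40 after rounding to a whole number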;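 also: rat C6 glioma host cells with rolipram phosphodiesterase inhibitor present; the protocol text gives 20 µM as final concentration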
# Tb hexokinase = Trypanosoma brucei hexokinase 1 inhibitors, primary screen, biochemical, G6PDH-coupled NADH absorbance, MLSCN library; hexokinase 1 [Trypanosoma brucei]; recombinant TbHK1, G6PDH-coupled NADH A340; inhibition, % at 10 µM; 0.11% of 220,000 active;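 active = inhibition of 50% or more in the single-dose primary screen; inactive = inhibition below 50%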
# Efa HMGR inh = inhibitors of E. faecalis class II HMGR, primary screen, biochemical, Enterococcus faecalis; HMG-CoA reductase (Enterococcus faecalis, mvaE); inhibition, % at 10 µM; 0.41% of 190,000 active; purified E. faecalis HMGR, NADPH absorbance 340 nm kinetic;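 active = inhibition above a set limit, the median over all tested compounds plus 3 SD, cut at about 9.5% in these data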;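 also: enzyme runs in reverse so mevalonate oxidation gives rising NADPH absorbance; 0% = complete reaction with DMSO and 100% = background rate lacking mevalonate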
# EP2 cAMP induct = cAMP induction in EP2, EP4, beta2-AR and parental cells, confirmation, counter-screen for EP2 modulator project, cell-based, five parallel assays, C6 glioma, HEK293. shares compounds with EP2 modulator. cAMP HTRF induction; plus low (about EC15) PGE2 agonist. calls only at 20 µM (by protocol). 47% of 1,300 active. AID 1080, 2008;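 active = cAMP induction above 50% in the main assay while under 30% in all four parallel counter assays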;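 also: rat C6 glioma cells stably expressing human EP2 receptor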
# The depositor's hits bear a star; i = inactive; . = not tested or not shown; + = active, no number.
SMILES,MT stabilize HCS,EP2 modulator,b-catenin transl,EP2 antag,Tb hexokinase,Efa HMGR inh,EP2 cAMP induct
Cc1nc(NC(C)c2ccccc2)c2c3c(sc2n1)CCC3 (stereo not given),1.3,70.9*,.,7.4,-6.0,1.3,i
CN(/N=C\c1ccc(O)c(O)c1)c1nc(-c2ccccc2)cc(-c2ccccc2)n1,4.1,67.1*,2.3,9.3,-17.1,-0.5,i
O=C(COc1ccccc1)Nc1ccccc1Oc1ccccc1,2.7,72.1*,0.5,4.1,0.6,-0.8,+
COc1ccc(C(=O)Nc2cc3c(C)cc(=O)oc3cc2C)cc1OC,.,-18.1,.,6.7,.,.,.
COc1cc(/C=N/N2CCN(C3c4ccccc4-c4ccccc43)CC2)ccc1O,41.0,54.6,-0.7,10.3,-7.1,-0.2,.
Cc1ccc(Nc2nc(CSc3nnc(-c4ccccc4C)n3C)cs2)cc1,2.3,70.8*,1.6,4.2,6.3,-3.3,+
O=C(Nc1cc(C(F)(F)F)ccc1-n1cncn1)c1ccc(-c2ccccc2)cc1,1.2,65.8*,.,6.1,-7.4,2.3,+
Cc1[nH]c(=O)[nH]c(=O)c1Cc1cccc2ccccc12,5.6,-6.2,-1.3,10.4,0.2,0.8,.
Cc1cc2cc(CN(Cc3cccs3)C(=S)NCc3ccccc3)c(=O)[nH]c2cc1C,.,-1.4,.,14.2,.,.,.
O=C(Cn1c(=O)n(Cc2ccco2)c2ncccc21)NC1CCCCC1,.,12.5,.,.,.,.,.
Cc1cc2c(cc3c(=O)n(CC(=O)NCc4ccco4)nc(C)n32)s1,.,21.6,.,.,.,.,.
CC(C)c1nc2ccccc2c2nnc(SCC(=O)N3CCc4ccccc4C3)n12,.,-6.4,.,14.6,.,.,.
COC(=O)CSc1nnc(COc2cccc3ccccc23)n1-c1cccc(Cl)c1,.,-1.6,.,17.1,.,.,.
CCc1cccc(C)c1NC(=O)CSc1nc(C)nc2sc(C)c(CC)c12,.,26.8,.,9.2,.,.,.
FC(F)(F)c1cccc(/C=N/NC(=S)NC2CCCCC2)c1,3.8,80.0*,-0.4,4.5,-6.6,-3.2,+
CCOC(=O)C1=C(CC)Nc2ccccc2N=C1NC(=O)c1oc2ccccc2c1C,6.0,68.5*,0.1,14.1,-0.7,-1.4,i
C/C(=N\NC(=O)c1ccccc1O)c1ccc(Br)s1,1.3,-32.5,0.1,6.9,24.5,-3.2,.
COc1ccccc1NC(=O)c1csc(-n2nc(C)cc2C(F)(F)F)n1,5.5,24.2,.,6.5,2.7,-4.0,.
O=S(=O)(Nc1ccccc1N1CCCCC1)c1ccc(Cl)s1,3.2,68.8*,.,5.5,8.3,-2.1,i
COc1ccc(C(=O)NCC2CCCO2)cc1OC (stereo not given),.,5.3,-0.5,8.3,-3.4,.,.
CCOC(=O)n1c(=O)n(Cc2ccc(Cl)c(Cl)c2)c2ccccc21,1.7,77.0*,-1.4,9.2,-0.2,-1.1,+
CCOC(=O)C1=C(C)N(C)C(C)=C(C(=O)OCC)C1c1ccccc1,2.5,66.8*,-1.6,10.5,-10.0,0.6,+
C[C@H](CCC(=O)O)[C@@H]1CC[C@@H]2[C@H]3CC[C@@H]4C[C@H](O)CC[C@@]4(C)[C@@H]3CC[C@]21C,.,51.5,.,34.9,.,.,i
O=C(COc1ccccc1)Nc1cc(C(F)(F)F)ccc1N1CCCC1,1.1,78.8*,0.0,18.9,7.2,1.8,i
Cc1cccc(C)c1NC(=O)CSc1cc(C)c2ccc(C)c(C)c2n1,.,29.7,.,13.2,.,.,.
COc1ccc(NC(=O)c2cccnc2Cl)c(S(=O)(=O)N2CCOCC2)c1,4.3,17.2,-2.8,5.3,4.7,-3.1,.
